Hits are enriched below; roughly 2.1% of the tested compounds scored in any of these assays.
PKA-R2B act: activates the human PKA-R2B holoenzyme complex. P22694+P31323. PKA-R2B holoenzyme dissociation, Cy5-IP20 fluorescence polarization; R2B truncated from residue 108, S112A mutant; 0% DMSO only, 100% 113 µM cGMP. activation, % at 11.4 µM. 340,000 tested, 0.079% active. AID 504700;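 active = activation above a cutoff set at the mean over all compounds plus 3 SD, cut at about 18% in these data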;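 note: higher means more holoenzyme dissociation and a rise in polarization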
CDK5 p35 inh: inhibitors of human CDK5/p35 kinase; inhibition, % at 10 µM; Q00535+Q15078; AID 488839; Recombinant CDK5/p35, ADP-Glo luminescence, 60 min; 330,000 tested, 0.01% active;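 active = highest replicate inhibition of at least 50% and at least 75% of replicates reaching 50%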
dFosB act-1: mouse delta FosB homodimer activation | 340,000 tested, 0.99% active | purified delta FosB, TAMRA-CDK5 oligo fluorescence polarization; percent of positive-control signal above neutral wells | activation, % at 25 µM | P13346;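 active = mean activation above about 17%, with every replicate also reaching it, limit read from the data, passing the limit was not always enough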
SR-BI uptake up: enhances SR-BI lipid uptake from DiI-HDL; CHO ldlA[mSR-BI] cells, DiI-HDL uptake fluorescence, 3 h; 100 = double the neutral-control signal; activation, % at 12.5 µM; 320,000 tested, 0.096% active; AID 504775;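 active = mean replicate activation of at least 60% and every replicate at or above 60%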
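system = CHO ldlA[mSR-BI] cells, LDL receptor-null, SR-BI overexpressing | medium = Ham's F12 with 0.5% BSA, HEPES 25 mM, pH 7.4 | probe or stimulus = DiI-HDL 10 µg/mL | compound dosing = single-point compound dose | incubation = compound exposure 3 h, 37 °C | technique = DiI fluorescence, bottom read | read-out = cell-associated DiI fluorescence as measure of HDL uptake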
PKA-R1A activ: PKA-R1A complex activation | activation, % at 11.4 µM | PKA-R1A dissociation, Cy5-IP20 fluorescence polarization; scaled: DMSO 0%, 113 µM cGMP 100% | 340,000 tested, 0.083% active | AID 504707;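 active = percent activation above the mean of all tested compounds plus 3 SD, cut at about 19% in these data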;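 note: higher means more PKAc released from R1A so a rise in polarization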
SR-BI HDL uptake: blocks mouse SR-BI lipid uptake from DiI-HDL. Q61009. ldlA[mSR-BI] CHO cells, DiI-HDL uptake fluorescence, 3 h. inhibition, % at 12.5 µM. 320,000 tested, 0.96% active;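 active = mean replicate inhibition of at least 70% and a set share of replicates each scoring 70 or more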
Target sequence (Q61009 whole entry, looked up): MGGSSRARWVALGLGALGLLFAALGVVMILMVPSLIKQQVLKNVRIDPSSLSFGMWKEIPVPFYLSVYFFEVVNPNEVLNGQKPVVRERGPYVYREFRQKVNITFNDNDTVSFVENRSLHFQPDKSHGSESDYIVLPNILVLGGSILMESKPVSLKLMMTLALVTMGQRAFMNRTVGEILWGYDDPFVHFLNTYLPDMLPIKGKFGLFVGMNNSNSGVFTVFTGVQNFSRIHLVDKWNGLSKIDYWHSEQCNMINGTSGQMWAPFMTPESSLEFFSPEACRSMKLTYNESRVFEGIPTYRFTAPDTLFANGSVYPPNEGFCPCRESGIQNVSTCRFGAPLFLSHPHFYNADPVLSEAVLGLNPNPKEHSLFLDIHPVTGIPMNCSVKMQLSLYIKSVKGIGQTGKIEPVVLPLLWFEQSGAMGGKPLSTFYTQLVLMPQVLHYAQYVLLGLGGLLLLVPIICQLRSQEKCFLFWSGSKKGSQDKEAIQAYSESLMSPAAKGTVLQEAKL
dFosB act-2: activators of mouse delta FosB homodimer DNA binding. AID 588690. activation, % at 24.9 µM. shares compounds with dFosB act-1. purified delta FosB, TAMRA-CDK5 oligo fluorescence polarization; normalised: neutral wells 0, positive control 100. 2,400 tested, under 10 active;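 active = highest replicate activation at or above 34% and every replicate reaching that threshold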;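 note: higher polarization means more probe DNA bound by delta FosB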
A number is an active result; 0 = inactive; ? = inconclusive; - = no result shown.

SMILES | PKA-R2B act | CDK5 p35 inh | dFosB act-1 | SR-BI uptake up | PKA-R1A activ | SR-BI HDL uptake | dFosB act-2
COc1cccc(NC(=O)Nc2nnc(CC(=O)NCc3ccccc3)s2)c1 | 0 | 0 | 39 | - | 0 | - | 0
O=C1CC(C(=O)Nc2ccc(F)cc2)S/C(=N\N=C\c2ccco2)N1 (configuration not stated) | 0 | 0 | 33 | 0 | 0 | 0 | 0
CCCOc1ccc(-c2csc3ncn(Cc4ccc(C(=O)O)cc4)c(=O)c23)cc1 | 0 | 0 | 24 | 0 | 0 | 0 | 0
OC(CN1CCCCC1)Cn1c2ccccc2c2cc(Br)ccc21 (configuration not stated) | 0 | 0 | 39.8 | 0 | 0 | 0 | 0
Cc1ccc(Oc2ccccc2NC(=O)C2=COCCO2)cc1 | 0 | 0 | 0 | 0 | 0 | 0 | -
Cc1c(C)n(CC(O)CN2CCCCCC2)c2ccccc12 (configuration not stated) | 0 | 0 | 0 | 0 | 0 | 0 | -
Cc1cc(C(=O)CSc2nnc(-c3ccc(OC(F)F)cc3)o2)c(C)n1Cc1cccs1 | 0 | 0 | ? | 0 | 0 | 0 | -
CCC(C)(C)n1nnnc1C(c1ccc(C)cc1)N1CCN(C(=O)c2ccco2)CC1 (configuration not stated) | 0 | 0 | 0 | 0 | 0 | 0 | -
Cc1cc(NC(=O)COC(=O)C2CSC3(C)CCC(=O)N23)ccc1Br (configuration not stated) | 0 | 0 | 0 | 0 | 0 | 0 | -
CCOc1ccc(N2CC(C(=O)Nc3ccc(S(=O)(=O)Nc4nccs4)cc3)CC2=O)cc1 (configuration not stated) | 0 | 0 | 0 | - | 0 | - | -
COc1cc(OC)c(NC(=O)c2sc3ncn(CC(=O)N4CCN(c5ccccn5)CC4)c(=O)c3c2C)cc1Cl | 0 | 0 | 23.6 | 0 | 0 | 0 | 0
Cc1ccc2sc(C)cc(=O)c2c1 | 0 | 0 | 0 | 0 | 0 | 0 | -
COc1ccc2c(c1)CCc1c(C(=O)Nc3ccn(Cc4ccc(C)cc4)n3)noc1-2 | 0 | 0 | 27.8 | 0 | 0 | 0 | 0
NS(=O)(=O)c1ccc(NC(=O)c2cc(-c3cc(Cl)ccc3O)n[nH]2)cc1 | 0 | 0 | 38 | 0 | 0 | 0 | 0
Nc1ccccc1SC1CC(=O)N(Cc2ccccc2)C1=O (configuration not stated) | 0 | 0 | 0 | 0 | 0 | 0 | -
O=C(Nc1cccnc1)c1cc(-c2ccc(Cl)cc2Cl)on1 | 0 | 0 | 62 | 0 | 0 | 0 | 0
CCOC(=O)C(=N/O)/C(C)=N/NC(C)=O | 0 | 0 | 0 | 0 | 0 | 0 | -
Cc1ccc(CNC(=S)Nc2ccc(NS(=O)(=O)c3ccc(C)cc3)cc2)cc1 | 0 | 0 | 19 | 0 | 0 | 0 | 0
Nn1c(SCC(=O)Nc2ccc3c(c2)OCO3)nnc1-c1ccc(Cl)cc1 | 0 | 0 | 64.2 | 0 | 0 | 0 | 0
COc1cc2c3nnc(-c4ccc(F)cc4)c-3cn(Cc3ccc(C)cc3)c2cc1OC | 0 | 0 | ? | 0 | 0 | 0 | -
C/C(=N\NC(=O)c1c(Cl)c(C)nn1C)c1cccc(NC(=O)COc2ccccc2)c1 | 0 | 0 | 29 | 0 | 0 | 0 | 0
COc1cc(NC(=O)Cn2cnc(S(=O)(=O)N3CCC(C)CC3)c2)cc(OC)c1OC | 0 | 0 | 0 | 0 | 0 | 0 | -
COC(=O)C1=C(C(=O)OC)SC(=C2C(=S)C(C)(C)N(C(=O)C(C)C)c3ccccc32)S1 | 0 | 0 | 0 | 0 | 0 | 0 | -
COc1cc(NC(=O)C(C)Oc2ccccc2)ccc1NC(=O)COc1ccccc1 (configuration not stated) | 0 | 0 | 0 | 0 | 0 | 0 | -
Cc1cccn2c(CNCCc3ccco3)c(C(=O)N3CCOCC3)nc12 | 0 | 0 | 0 | 0 | 0 | 0 | -
Cc1nc(Nc2ccc(Cl)c(Cl)c2)sc1C(=O)Nc1ccccc1 | 0 | 0 | 0 | 0 | 0 | 0 | -
COc1ccc(-c2nnc(SCC(=O)c3ccc(O)cc3O)o2)cc1 | 0 | 0 | 40 | - | 0 | - | 0
O=C(COc1ccccc1[N+](=O)[O-])Nc1ccc(NC(=O)c2cc3ccccc3o2)cc1 | 0 | 0 | 54.1 | 0 | 0 | 0 | 0

Bioassay records (PubChem)
